# Laboratory results taken from PubChem BioAssay.
# The source made the active and inactive calls.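 Rule for the calls, unless noted: active = viability at or below 10% of carrier control in both of two separate runs; inconclusive = viability at or below 10% in only one of the two runs; inactive = the rest.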
# Assays:
# [1] = Her2 expression decrease, cell viability multiplex – SKBR3 breast tumor cells, AlphaScreen, ATP viability, primary screen (AID 461;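 active = Her2 level under about 52% in both replicate screens, with viability over 70% of control, limit read from the data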;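 for Her2 level: lower value means less Her2 protein in the cells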;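 for viability: percent of carrier control wells set as 100% viability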); details: SKBR3 Her2 protein level, 18-24 h, measured here: SKBR3 viability, ATP luminescence, at 10 µM
# [2] = target: Receptor tyrosine-protein kinase erbB-2 (Homo sapiens) (UniProt P04626); assay: as above; details: 18-24 h, at 10 µM, stronger effect = lower value
# [3] = reduced viability of SK-BR-3 breast cancer cells – cell-based, 24 h, human, pilot screen (AID 572); details: SK-BR-3 viability, CellTiter-Glo luminescence, at 10 µM, stronger effect = lower value;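 note: compound exposure lasted between 18 and 24 h rather than exactly 24 h; 100% = carrier-treated control wells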
# [4] = HUVEC growth inhibition – cell-based, human, primary screen (AID 575;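 active = viability at or below 30% in both replicate assays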;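 note: 100% = median of untreated cell wells with 0.1% DMSO on each plate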); details: HUVEC proliferation, CellTiter-Glo luminescence, 72 h; at 10 µM; stronger effect = lower value
# Summary of the method: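 System: primary human umbilical vein endothelial cells; Quantity: 1250 endothelial cells in each well; Buffer or medium: supplemented EBM, 2% fetal bovine serum; Doses: one dose, 10 µM final, 0.1% DMSO; Incubation: 72 h compound incubation; Technique: ATP-based CellTiter-Glo luminescent read; Evaluation: percent of median DMSO-control luminescence; Controls: vehicle and MePR control wells.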
# [5] = H69AR cell proliferation blockers – human, duplicate replicates, primary screen (AID 580;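 active = viability at or under a set limit in both replicates, limit being median viability minus 3 SD, cut at about 48% in these data, passing the limit was not always enough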;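 note: 100% = mean luminescence of untreated wells and 0% = no signal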); details: H69AR lung tumor cells viability, ATP luminescence, 72 h; at 10 µM; stronger effect = lower value
# [6] = MRP1 drug-resistance reversers in H69AR cells – cell-based, doxorubicin co-treatment, pilot screen (AID 601;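 active = viability loss from added drug above about 55%, and viability with drug at most 40%, in both replicates, limit read from the data, passing the limit was not always enough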); details: CellTiter-Glo, 72 h, at 10 µM; for differential viability (reversal): stronger effect = higher value
# [7] = yeast transport mutant growth inhibition pilot in 384-well plates, post-Golgi transport modulator project (AID 636; in the data active = inhibition above about 31%); details: absorbance 615 nm, about 18 h, stronger effect = higher value
# [8] = growth suppression of yeast trafficking mutant, preliminary HTS, modulators of trafficking downstream of Golgi apparatus project, 1536-format plate, OD 615 nm (AID 637; in the data active = inhibition above about 30%); details: yeast transport mutant growth, absorbance 615 nm, 18 h; stronger effect = higher value
# [9] = H69AR cells + 2 uM doxorubicin, measured here: viability with 2 uM doxorubicin, stronger effect = lower value
# [10] = H69AR cells, compound alone cytotoxicity
# Chain of Receptor tyrosine-protein kinase erbB-2 (Homo sapiens) (P04626 whole entry, looked up): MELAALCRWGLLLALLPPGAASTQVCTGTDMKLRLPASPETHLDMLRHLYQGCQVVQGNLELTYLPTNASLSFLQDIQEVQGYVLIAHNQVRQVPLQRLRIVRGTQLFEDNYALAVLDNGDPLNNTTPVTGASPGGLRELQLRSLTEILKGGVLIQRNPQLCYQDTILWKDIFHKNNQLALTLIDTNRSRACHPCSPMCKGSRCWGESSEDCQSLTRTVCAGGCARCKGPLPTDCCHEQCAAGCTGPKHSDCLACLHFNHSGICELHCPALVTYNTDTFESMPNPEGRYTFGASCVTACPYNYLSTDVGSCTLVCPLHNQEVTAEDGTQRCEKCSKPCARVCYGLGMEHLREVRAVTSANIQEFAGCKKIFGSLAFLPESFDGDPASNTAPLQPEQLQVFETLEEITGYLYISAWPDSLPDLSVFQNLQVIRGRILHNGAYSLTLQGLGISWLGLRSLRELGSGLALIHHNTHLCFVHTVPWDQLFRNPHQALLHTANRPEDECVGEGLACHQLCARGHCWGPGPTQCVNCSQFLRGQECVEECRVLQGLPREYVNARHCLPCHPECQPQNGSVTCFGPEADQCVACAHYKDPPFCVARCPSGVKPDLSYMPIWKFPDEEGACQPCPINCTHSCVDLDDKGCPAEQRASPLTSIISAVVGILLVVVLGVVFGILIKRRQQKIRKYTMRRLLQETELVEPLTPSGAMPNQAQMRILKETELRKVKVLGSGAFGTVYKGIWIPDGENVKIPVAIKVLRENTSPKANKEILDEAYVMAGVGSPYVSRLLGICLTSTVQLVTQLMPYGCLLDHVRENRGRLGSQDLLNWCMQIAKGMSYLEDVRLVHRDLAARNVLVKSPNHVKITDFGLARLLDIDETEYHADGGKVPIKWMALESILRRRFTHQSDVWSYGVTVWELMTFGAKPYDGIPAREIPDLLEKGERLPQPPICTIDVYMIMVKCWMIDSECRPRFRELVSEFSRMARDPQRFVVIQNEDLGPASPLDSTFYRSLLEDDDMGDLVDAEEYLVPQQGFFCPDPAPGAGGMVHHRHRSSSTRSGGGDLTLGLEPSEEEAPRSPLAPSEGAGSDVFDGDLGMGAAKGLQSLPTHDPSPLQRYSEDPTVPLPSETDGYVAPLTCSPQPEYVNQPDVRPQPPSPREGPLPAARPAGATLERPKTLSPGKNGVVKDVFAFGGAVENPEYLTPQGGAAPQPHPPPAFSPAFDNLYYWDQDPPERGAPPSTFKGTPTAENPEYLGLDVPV
Compound,viability [1] [%],Her2 level [2],viability [3],viability [4],viability [5],differential viability (reversal) ([6]; H69AR cells + 2 uM doxorubicin),"viability [6, 9] [%]","viability [6, 10] [%]",inhibition [7],inhibition [8]
Cc1cccc(OCC(=O)N(Cc2cccs2)C2CCS(=O)(=O)C2)c1C (stereo not given),96.5,83.5% (inactive),96.5% (inactive),72.8% (inactive),94.6% (inactive),3.22% (inactive),91.4,94.6,-6.35% (inactive),3.02% (inactive)
CCN(CC)C(=O)CSc1nc2ccccc2c(=O)n1CCC(=O)NCc1ccc(F)cc1,93,105% (inactive),93% (inactive),98.3% (inactive),92.7% (inactive),3.08% (inactive),89.6,92.7,4.34% (inactive),20.2% (inactive)
CCOC(=O)C(NC(C)=O)(NS(=O)(=O)c1ccccc1)C(F)(F)F (stereo not given),122,101% (inactive),122% (inactive),101% (inactive),100% (inactive),5.89% (inactive),94.2,100,-4.16% (inactive),1.59% (inactive)
COc1ccc(-c2onc(C)c2-c2ccccc2)c(O)c1,99.5,73% (inactive),99.5% (inactive),79.6% (inactive),18.5% (active),-44.4% (inactive),62.9,18.5,-4.53% (inactive),0.32% (inactive)
COc1cccc(S(=O)(=O)Nc2cccnc2)c1,98,107% (inactive),98% (inactive),88.2% (inactive),103% (inactive),12.3% (inactive),90.3,103,-0.4% (inactive),-3.71% (inactive)
O=C(C1CCCN(S(=O)(=O)c2cnc[nH]2)C1)N1CCN(c2ccc(Cl)cc2)CC1 (stereo not given),85.5,93% (inactive),85.5% (inactive),110% (inactive),111% (inactive),14.8% (inactive),96,111,-0.13% (inactive),-4.92% (inactive)
Cc1cc(C)n2nc(S(=O)(=O)N(C)Cc3ccccc3)nc2n1,80,91% (inactive),80% (inactive),122% (inactive),93.4% (inactive),4.15% (inactive),89.2,93.4,-7.16% (inactive),-5.67% (inactive)
O=C(N1CCN(Cc2ccccc2)CC1)C12CC3CC(CC(C3)C1)C2,83,98% (inactive),83% (inactive),80.4% (inactive),83.4% (inactive),-5.52% (inactive),88.9,83.4,-5.54% (inactive),-0.67% (inactive)
O=C(Nc1ccc2oc(-c3ccncc3)nc2c1)c1cccs1,96,112% (inactive),96% (inactive),88.9% (inactive),79.6% (inactive),0.7% (inactive),78.9,79.6,-2.76% (inactive),2.3% (inactive)
COC(=O)c1c(NC(=O)CSc2nnc(-c3cccnc3)n2Cc2ccco2)sc(C)c1C,87,77% (inactive),87% (inactive),71.5% (inactive),83.7% (inactive),9.16% (inactive),74.5,83.7,-5.14% (inactive),-6.03% (inactive)
O=C(CSc1nnc(-c2ccccc2)c(-c2ccccc2)n1)N1CCOCC1,97,93% (inactive),97% (inactive),101% (inactive),85.3% (inactive),12.8% (inactive),72.5,85.3,0% (inactive),-5.48% (inactive)
O=C(NCc1ccccn1)C(C(=O)c1ccc(F)cc1)n1ccccc1=O (stereo not given),86.5,95.5% (inactive),86.5% (inactive),97.9% (inactive),96.4% (inactive),-3.97% (inactive),100,96.4,-4.05% (inactive),4.1% (inactive)
c1coc(-c2nnc(NC3=NCCC3)o2)c1,100,94% (inactive),100% (inactive),97.2% (inactive),98.7% (inactive),11.4% (inactive),87.3,98.7,-5.34% (inactive),-10.2% (inactive)
CCN(CC)C(=O)Cn1c(=O)n(Cc2ccccc2Cl)c2c1c(=O)n(C)c(=O)n2C,98,100% (inactive),98% (inactive),98.6% (inactive),93.7% (inactive),4.23% (inactive),89.5,93.7,-0.93% (inactive),-4.13% (inactive)
COc1ccc(-n2c(SCc3ccc(C#N)cc3)nnc2-c2ccccn2)cc1,82.5,91.5% (inactive),82.5% (inactive),120% (inactive),96.3% (inactive),11.2% (inactive),85,96.3,-7.16% (inactive),-5.56% (inactive)
CCOc1cc(C(=O)NCc2nnc(SCC(=O)OC)n2C)cc(OCC)c1OCC,98,85% (inactive),98% (inactive),104% (inactive),95.8% (inactive),8.31% (inactive),87.5,95.8,-6.84% (inactive),-2% (inactive)

Compound,viability [1] [%],Her2 level [2],viability [3],viability [4],viability [5],differential viability (reversal) ([6]; H69AR cells + 2 uM doxorubicin),"viability [6, 9] [%]","viability [6, 10] [%]",inhibition [7],inhibition [8]
CCOc1ccc(NC(=O)c2ccc3c(c2)N(Cc2ccc(F)cc2)C(=O)CS3=O)cc1 (stereo not given),90,81.5% (inactive),90% (inactive),70.4% (inactive),90% (inactive),11.4% (inactive),78.6,90,-1.07% (inactive),-0.17% (inactive)
C=CCOc1nc2c(c(=O)n(C)c(=O)n2C)n1Cc1c(Cl)cccc1Cl,97.5,83% (inactive),97.5% (inactive),94.9% (inactive),80.4% (inactive),62% (active),18.3,80.4,-3.92% (inactive),11.9% (inactive)
O=C(NCC(=O)N(c1cnc2ccccc2c1)C(C(=O)NC1CCCC1)c1ccncc1)c1ccco1 (stereo not given),86,94% (inactive),86% (inactive),94.5% (inactive),90.1% (inactive),-3.65% (inactive),93.7,90.1,3.64% (inactive),13.4% (inactive)
CCOc1cccc(/C(O)=C2/C(=O)C(=O)N(CCN3CCOCC3)C2c2cccnc2)c1 (stereo not given),98.5,99.5% (inactive),98.5% (inactive),87.3% (inactive),103% (inactive),5.18% (inactive),98.2,103,-3.68% (inactive),-3.17% (inactive)
Cc1ccc(S(=O)(=O)N2CCOCC2)cc1C(=O)Nc1ccccn1,87,83% (inactive),87% (inactive),110% (inactive),93.8% (inactive),7.62% (inactive),86.1,93.8,-6.76% (inactive),-3.17% (inactive)
Cc1onc(-c2ccccc2Cl)c1C(=O)Nc1cccnc1,102,72% (inactive),102% (inactive),103% (inactive),95.6% (inactive),1.41% (inactive),94.2,95.6,-7.57% (inactive),-1.31% (inactive)
Cc1cccc(CCNC(=O)CCc2nc(-c3ccccc3F)no2)c1,91.5,104% (inactive),91.5% (inactive),89.1% (inactive),93.5% (inactive),9.82% (inactive),83.7,93.5,-2.37% (inactive),-5% (inactive)
Cc1ccc(C(=O)NCc2ccc3c(c2)OCO3)cc1S(=O)(=O)N1CCCCC1,91.5,100% (inactive),91.5% (inactive),96.6% (inactive),96.2% (inactive),-2.33% (inactive),98.5,96.2,-3.2% (inactive),-7.14% (inactive)
Cc1cccc(N2CN=c3s/c(=C\c4ccncc4)c(=O)n3C2)c1,86.5,68% (inactive),86.5% (inactive),77.4% (inactive),80.8% (inactive),-10.2% (inactive),91,80.8,-1.32% (inactive),-2.42% (inactive)
CC1(C)CC(=O)c2cnc(NCc3ccco3)nc2C1,99,107% (inactive),99% (inactive),114% (inactive),96.2% (inactive),11% (inactive),85.2,96.2,-10.4% (inactive),-8.83% (inactive)
CC(NC(=O)C1CCCN(S(=O)(=O)c2cccs2)C1)c1ccccc1 (stereo not given),95,80.5% (inactive),95% (inactive),104% (inactive),89.7% (inactive),1.41% (inactive),88.2,89.7,1.03% (inactive),1.17% (inactive)
O=C(COC(=O)c1cc(-c2ccco2)nc2ccccc12)NCc1ccc2c(c1)OCO2,97,93% (inactive),97% (inactive),72.2% (inactive),96.8% (inactive),11.3% (inactive),85.5,96.8,-5.75% (inactive),-10.3% (inactive)
CCOC(=O)c1c(NC(=O)CSc2nnc(-c3cccnc3)o2)sc(C)c1C,120,104% (inactive),120% (inactive),103% (inactive),99.1% (inactive),14% (inactive),85.1,99.1,-4.34% (inactive),-8.73% (inactive)
O=C(Nc1c(-c2ccccc2)nc2ccccn12)c1ccco1,95,106% (inactive),95% (inactive),109% (inactive),103% (inactive),16.5% (inactive),86.9,103,-0.92% (inactive),-4.55% (inactive)
COc1ccc(-c2noc(-c3ccccc3C(=O)NCc3ccco3)n2)cc1,93,104% (inactive),93% (inactive),107% (inactive),82.8% (inactive),-12.1% (inactive),94.9,82.8,-3.12% (inactive),-5.24% (inactive)
